Test results taken from PubChem BioAssay.
Active and inactive are the calls of the source. Rule as the data show it, unless noted: active = inhibition above about 30%; inactive = the rest.

What was measured:
[1] = Her2 expression decrease, cell viability multiplex – SKBR3 breast tumor cells, AlphaScreen, ATP viability, primary screen (AID 461;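 active = Her2 level under about 52% in both replicate screens, with viability over 70% of control, limit read from the data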;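 as to Her2 level: lower value means less Her2 protein in the cells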;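 as to viability: percent of carrier control wells set as 100% viability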); details: SKBR3 Her2 protein level, 18-24 h, measured here: SKBR3 viability, ATP luminescence, at 10 µM
[2] = target: Receptor tyrosine-protein kinase erbB-2 (Homo sapiens) (UniProt P04626); assay: as above; details: 18-24 h, at 10 µM, stronger effect = lower value
Receptor tyrosine-protein kinase erbB-2 (Homo sapiens), sequence (P04626 whole entry, looked up): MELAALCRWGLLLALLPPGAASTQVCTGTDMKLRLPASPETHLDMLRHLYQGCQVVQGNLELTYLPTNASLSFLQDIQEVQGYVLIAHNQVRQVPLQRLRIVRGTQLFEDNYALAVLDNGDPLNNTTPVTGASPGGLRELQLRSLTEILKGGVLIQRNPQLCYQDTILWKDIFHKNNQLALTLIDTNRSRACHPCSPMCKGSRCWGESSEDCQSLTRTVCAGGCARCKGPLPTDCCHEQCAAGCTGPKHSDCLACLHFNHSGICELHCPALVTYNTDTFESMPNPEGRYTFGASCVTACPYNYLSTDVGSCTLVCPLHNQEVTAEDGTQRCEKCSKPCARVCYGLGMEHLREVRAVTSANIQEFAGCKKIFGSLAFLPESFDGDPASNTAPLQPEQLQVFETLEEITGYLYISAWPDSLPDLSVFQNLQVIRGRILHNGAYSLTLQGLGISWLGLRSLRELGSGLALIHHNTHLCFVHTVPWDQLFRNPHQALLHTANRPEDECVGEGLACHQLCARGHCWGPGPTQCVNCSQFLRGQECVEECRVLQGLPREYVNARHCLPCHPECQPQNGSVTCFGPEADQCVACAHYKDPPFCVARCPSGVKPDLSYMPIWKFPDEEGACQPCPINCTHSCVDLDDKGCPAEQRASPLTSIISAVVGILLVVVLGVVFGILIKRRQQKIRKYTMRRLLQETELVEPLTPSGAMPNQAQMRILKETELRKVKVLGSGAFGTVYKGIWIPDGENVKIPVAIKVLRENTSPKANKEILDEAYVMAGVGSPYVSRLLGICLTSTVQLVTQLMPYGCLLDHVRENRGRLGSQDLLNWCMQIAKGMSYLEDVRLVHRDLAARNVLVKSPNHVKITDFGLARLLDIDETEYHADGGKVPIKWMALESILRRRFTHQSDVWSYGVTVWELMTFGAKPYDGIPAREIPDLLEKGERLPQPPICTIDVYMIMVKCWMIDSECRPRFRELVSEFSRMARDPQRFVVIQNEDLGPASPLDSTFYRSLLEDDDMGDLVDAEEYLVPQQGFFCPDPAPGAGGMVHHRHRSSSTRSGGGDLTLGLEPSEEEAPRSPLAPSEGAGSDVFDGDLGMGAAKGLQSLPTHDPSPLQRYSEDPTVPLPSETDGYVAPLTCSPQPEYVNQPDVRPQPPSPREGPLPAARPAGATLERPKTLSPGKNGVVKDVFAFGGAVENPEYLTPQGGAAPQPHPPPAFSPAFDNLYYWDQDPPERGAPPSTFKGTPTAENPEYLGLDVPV

[3] = reduced viability of SK-BR-3 breast cancer cells – cell-based, 24 h, human, pilot screen (AID 572;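 active = viability at or below 10% of carrier control in both of two separate runs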;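 also: compound exposure lasted between 18 and 24 h rather than exactly 24 h; 100% = carrier-treated control wells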); details: SK-BR-3 viability, CellTiter-Glo luminescence, at 10 µM, stronger effect = lower value
[4] = HUVEC growth inhibition – cell-based, human, primary screen (AID 575;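 active = viability at or below 30% in both replicate assays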;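 also: 100% = median of untreated cell wells with 0.1% DMSO on each plate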); details: HUVEC proliferation, CellTiter-Glo luminescence, 72 h; at 10 µM; stronger effect = lower value
Procedure, shortened: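 System: primary human umbilical vein endothelial cells; Quantity: 1250 endothelial cells in each well; Buffer or medium: supplemented EBM, 2% fetal bovine serum; Doses: one dose, 10 µM final, 0.1% DMSO; Incubation: 72 h compound incubation; Technique: ATP-based CellTiter-Glo luminescent read; Evaluation: percent of median DMSO-control luminescence; Controls: vehicle and MePR control wells.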

[5] = H69AR cell proliferation blockers – human, duplicate replicates, primary screen (AID 580;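 active = viability at or under a set limit in both replicates, limit being median viability minus 3 SD, cut at about 48% in these data, passing the limit was not always enough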;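 also: 100% = mean luminescence of untreated wells and 0% = no signal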); details: H69AR lung tumor cells viability, ATP luminescence, 72 h; at 10 µM; stronger effect = lower value
[6] = MRP1 drug-resistance reversers in H69AR cells – cell-based, doxorubicin co-treatment, pilot screen (AID 601;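 active = viability loss from added drug above about 55%, and viability with drug at most 40%, in both replicates, limit read from the data, passing the limit was not always enough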); details: CellTiter-Glo, 72 h, at 10 µM; for differential viability (reversal): stronger effect = higher value
[7] = yeast transport mutant growth inhibition pilot in 384-well plates, post-Golgi transport modulator project (AID 636; in the data active = inhibition above about 31%); details: absorbance 615 nm, about 18 h, stronger effect = higher value
[8] = growth suppression of yeast trafficking mutant, preliminary HTS, modulators of trafficking downstream of Golgi apparatus project, 1536-format plate, OD 615 nm (AID 637); details: yeast transport mutant growth, absorbance 615 nm, 18 h; stronger effect = higher value
[9] = H69AR cells + 2 uM doxorubicin, measured here: viability with 2 uM doxorubicin, stronger effect = lower value
[10] = H69AR cells, compound alone cytotoxicity

| Compound | viability [1] [%] | Her2 level [2] | viability [3] | viability [4] | viability [5] | differential viability (reversal) ([6]; H69AR cells + 2 uM doxorubicin) | viability [6, 9] [%] | viability [6, 10] [%] | inhibition [7] | inhibition [8] |
| --- | --- | --- | --- | --- | --- | --- | --- | --- | --- | --- |
| COc1ccc(Cn2c(-c3ccco3)nc3oc4ccccc4c(=O)c3c2=O)cc1 | 87.5 | 92.5% (inactive) | 87.5% (inactive) | 101% (inactive) | 98.2% (inactive) | 14.2% (inactive) | 84 | 98.2 | -0.67% (inactive) | 6.45% (inactive) |
| CCc1ccccc1NC(=O)CSc1nc2n[nH]c(C)c2c(=N)n1-c1ccc(OC)cc1 | 98.5 | 77.5% (inactive) | 98.5% (inactive) | 66.4% (inactive) | 80% (inactive) | -2.23% (inactive) | 82.3 | 80 | -5.92% (inactive) | 6.51% (inactive) |
| CCN=C1SC(CC(=O)Nc2ccccc2)C(=O)N1CC (stereo not given) | 98.5 | 91.5% (inactive) | 98.5% (inactive) | 122% (inactive) | 105% (inactive) | 10% (inactive) | 94.9 | 105 | -1.92% (inactive) | -1.33% (inactive) |
| CC1CCN(CC(O)COC2CCC(C(C)(C)C)CC2)CC1 (stereo not given) | 82 | 76% (inactive) | 82% (inactive) | 73.8% (inactive) | 74.5% (inactive) | 3.15% (inactive) | 71.4 | 74.5 | 97.8% (active) | 84.4% (active) |
| CCn1cc(C2=NCC(C)O2)c2ccccc21 (stereo not given) | 96.5 | 83% (inactive) | 96.5% (inactive) | 74.8% (inactive) | 93.5% (inactive) | 3.18% (inactive) | 90.3 | 93.5 | -5.54% (inactive) | -0.32% (inactive) |
| COc1ccc(-n2c(Cc3cccn3C)nnc2SCC(=O)Nc2cccc(OC)c2)cc1 | 106 | 97.5% (inactive) | 106% (inactive) | 80.9% (inactive) | 98% (inactive) | 0.895% (inactive) | 97.1 | 98 | 1.79% (inactive) | 0% (inactive) |
| CCOC(=O)c1cc(C)n(CCCN2CCOCC2)c1C | 90.5 | 85% (inactive) | 90.5% (inactive) | 92.4% (inactive) | 91.1% (inactive) | -4.19% (inactive) | 95.2 | 91.1 | -0.66% (inactive) | 1.11% (inactive) |
| CC(O)c1nc2ccccc2n1C1CCCCC1 (stereo not given) | 104 | 91.5% (inactive) | 104% (inactive) | 124% (inactive) | 97.2% (inactive) | 11.3% (inactive) | 85.9 | 97.2 | -1.18% (inactive) | 3.55% (inactive) |
| CCOC(=O)c1ccc(NC(=O)CSCc2ccco2)cc1 | 108 | 100% (inactive) | 108% (inactive) | 81.9% (inactive) | 87.7% (inactive) | 8.33% (inactive) | 79.4 | 87.7 | -5.45% (inactive) | -2.62% (inactive) |
| O=C1CN(C(=O)CN2CCCC2)C(c2ccccc2)c2cc(Br)ccc2N1 (stereo not given) | 94 | 91% (inactive) | 94% (inactive) | 75.8% (inactive) | 102% (inactive) | 4.63% (inactive) | 97.2 | 102 | -4.67% (inactive) | 1.61% (inactive) |
| CCOC(=O)c1sc(NC(=O)C2CC=CCC2C(=O)O)nc1C (stereo not given) | 105 | 92.5% (inactive) | 105% (inactive) | 100% (inactive) | 98.1% (inactive) | 1.07% (inactive) | 97.1 | 98.1 | -1.04% (inactive) | -1.64% (inactive) |
| CCOc1ccc(Cl)cc1S(=O)(=O)N1CCCC1 | 100 | 94.5% (inactive) | 100% (inactive) | 101% (inactive) | 88.8% (inactive) | -5.74% (inactive) | 94.5 | 88.8 | -4.34% (inactive) | -1.11% (inactive) |
| O=C(NCc1nnc(SCC(=O)N2CCCCCC2)o1)c1ccco1 | 104 | 100% (inactive) | 104% (inactive) | 101% (inactive) | 111% (inactive) | 18.3% (inactive) | 92.8 | 111 | -4.27% (inactive) | -0.48% (inactive) |
| CCCC1CC(C)(C(=O)Cn2[nH]c(=O)ccc2=O)OC1=O (stereo not given) | 84 | 95.5% (inactive) | 84% (inactive) | 105% (inactive) | 91.8% (inactive) | -3.6% (inactive) | 95.4 | 91.8 | -4% (inactive) | 5.08% (inactive) |
